We go through 24 compounds from ChEMBL document CHEMBL4190386, “Discovery of 6-(pyrimidin-5-ylmethyl)quinoline-8-carboxamide negative allosteric modulators of metabotropic glutamate receptor subtype 5” (Bioorg Med Chem Lett, 2018).

Molecules are shown by their SMILES. The source made the active and inactive calls. No cut-off for these calls is given here.

Data set [1] concerns the target Metabotropic glutamate receptor 5 (Rattus norvegicus, UniProt P31424). Kind of data set: Negative allosteric modulator activity at rat mGlu5 receptor expressed in HEK293A cells assessed as inhibition of EC80 glutamate-induced Ca2+ mobilization by Fluo-4 AM dye based fluorescence assay. The data set is classed as functional, cell-based.
The target in data set [2] is Metabotropic glutamate receptor 5 (Rattus norvegicus) (UniProt P31424). Kind of data set: Negative allosteric modulator activity at rat mGlu5 receptor expressed in HEK293A cells assessed as EC80 glutamate-induced maximum Ca2+ mobilization response at 30 uM relative to 100 uM glutamate by Fluo-4 AM dye based fluorescence assay. Format: functional, cell-based. For orientation: A change in cytosolic calcium serves as a functional read-out for many receptors and channels.
Metabotropic glutamate receptor 5 (Rattus norvegicus), sequence (P31424 21-1203 limits assumed): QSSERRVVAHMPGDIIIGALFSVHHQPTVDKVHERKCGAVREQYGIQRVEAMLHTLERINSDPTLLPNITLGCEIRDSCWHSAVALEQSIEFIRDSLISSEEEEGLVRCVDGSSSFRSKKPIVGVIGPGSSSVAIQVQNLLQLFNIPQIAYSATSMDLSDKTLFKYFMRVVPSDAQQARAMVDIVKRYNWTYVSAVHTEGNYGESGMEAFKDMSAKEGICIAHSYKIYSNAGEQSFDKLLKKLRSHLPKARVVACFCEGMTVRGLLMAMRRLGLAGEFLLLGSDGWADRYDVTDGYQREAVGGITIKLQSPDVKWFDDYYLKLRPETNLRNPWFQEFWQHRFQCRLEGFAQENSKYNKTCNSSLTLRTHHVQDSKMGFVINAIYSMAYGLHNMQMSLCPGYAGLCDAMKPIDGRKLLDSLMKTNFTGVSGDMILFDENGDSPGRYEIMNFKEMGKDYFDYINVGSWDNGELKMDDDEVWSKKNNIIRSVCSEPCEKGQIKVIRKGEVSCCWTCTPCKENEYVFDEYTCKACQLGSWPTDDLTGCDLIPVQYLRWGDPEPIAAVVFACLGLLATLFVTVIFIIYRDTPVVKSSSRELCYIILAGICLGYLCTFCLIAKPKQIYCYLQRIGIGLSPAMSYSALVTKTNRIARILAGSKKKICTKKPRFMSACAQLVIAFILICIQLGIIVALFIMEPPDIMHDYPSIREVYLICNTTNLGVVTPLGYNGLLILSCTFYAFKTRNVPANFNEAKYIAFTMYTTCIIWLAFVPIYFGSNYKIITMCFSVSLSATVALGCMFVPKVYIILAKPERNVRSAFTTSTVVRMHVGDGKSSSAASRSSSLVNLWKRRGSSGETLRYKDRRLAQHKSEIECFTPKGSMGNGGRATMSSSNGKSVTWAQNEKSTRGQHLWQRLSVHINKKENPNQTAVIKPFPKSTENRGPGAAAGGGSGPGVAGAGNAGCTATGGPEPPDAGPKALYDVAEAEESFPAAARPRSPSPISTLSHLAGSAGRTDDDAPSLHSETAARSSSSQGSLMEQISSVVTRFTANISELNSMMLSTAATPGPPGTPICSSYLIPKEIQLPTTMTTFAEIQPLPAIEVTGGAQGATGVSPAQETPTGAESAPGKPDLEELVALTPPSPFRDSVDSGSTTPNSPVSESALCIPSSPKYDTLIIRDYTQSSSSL

The nature of data set [3]: Drug metabolism in rat whole blood treated with N-(4-methylthiazol-2-yl)-6-nicotinoylquinoline-8-carboxamide assessed as compound formation at 37 degC incubated for 1 hr. The data set is classed as ADME, tissue-based.
The nature of data set [4]: in vitro. The settings on record: rat, plasma.
Data set [5] can be described thus: in vitro. The settings on record: human, plasma.
A short description of data set [6]: Drug metabolism in rat whole blood assessed as 6-(hydroxy(pyridin-3-yl)methyl)-N-(4-methylthiazol-2-yl)quinoline-8-carboxamide formation at 37 degC incubated for 1 hr. Format: ADME, tissue-based.
Data set [7] can be described thus: Half life in rat at 1 mg/kg, iv. Format: ADME, organism-based. The settings on record: in vivo. The essentials: (§1)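 Rat intravenous PK: n = 2 male Sprague-Dawley rats, 1.0 mg/kg IV in 10% ethanol/90% PEG 400. Parent and the alcohol metabolite were measured in plasma. MRT = mean residence time.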
Data set [8] can be described thus: Mean residence time in rat at 1 mg/kg, iv. The settings on record: in vivo. Format: ADME, organism-based. The essentials:
as §1

Data set [9] in a line: Volume of distribution at steady state in rat at 1 mg/kg, iv. The data set is classed as ADME, organism-based. The settings on record: in vivo, read-out: Vdss. The essentials:
as §1

Data set [10] relates to Rattus norvegicus. Kind of data set: Half life in rat assessed as 6-(hydroxy(pyridin-3-yl)methyl)-N-(4-methylthiazol-2-yl)quinoline-8-carboxamide formation at 1 mg/kg, iv. Format: ADME, organism-based. Particulars: in vivo. The method in brief: as §1
The test system of data set [11] is Rattus norvegicus. Kind of data set: Mean residence time in rat assessed as 6-(hydroxy(pyridin-3-yl)methyl)-N-(4-methylthiazol-2-yl)quinoline-8-carboxamide formation at 1 mg/kg, iv. Particulars: in vivo. The data set is classed as ADME, organism-based. The method in brief: as §1
The test system of data set [12] is Rattus norvegicus. Kind of data set: Volume of distribution at steady state in rat assessed as 6-(hydroxy(pyridin-3-yl)methyl)-N-(4-methylthiazol-2-yl)quinoline-8-carboxamide formation at 1 mg/kg, iv. The data set is classed as ADME, organism-based. The settings on record: in vivo. The method in brief:
as §1

Data set [13] concerns the target Metabotropic glutamate receptor 5 (Homo sapiens) (UniProt P41594). Kind of data set: Negative allosteric modulation of human mGlu5 receptor expressed in HEK293A cells assessed as reduction in glutamate-induced calcium mobilization at 10 uM by Fluo-4--AM dye based fluorescence assay. Format: functional, cell-based.
The target in data set [14] is Metabotropic glutamate receptor 2 (Rattus norvegicus) (UniProt P31421). Kind of data set: Negative allosteric modulation of rat mGlu2 receptor expressed in HEK cells harboring GIRK assessed as reduction in glutamate-induced thallium flux at 10 uM preincubated for 5 mins followed by glutamate addition measured after 2 mins by BTC-AM-dye based fluorescence assay. The data set is classed as functional, cell-based.

Data set [15] deals with Metabotropic glutamate receptor 3 (Rattus norvegicus) (UniProt P31422). Kind of data set: Negative allosteric modulation of rat mGlu3 receptor expressed in HEK cells harboring GIRK assessed as reduction in glutamate-induced thallium flux at 10 uM preincubated for 5 mins followed by glutamate addition measured after 2 mins by BTC-AM-dye based fluorescence assay. The data set is classed as functional, cell-based.

The target in data set [16] is Metabotropic glutamate receptor 4 (Rattus norvegicus) (UniProt P31423). Kind of data set: Negative allosteric modulation of rat mGlu4 receptor expressed in HEK cells harboring GIRK assessed as reduction in glutamate-induced thallium flux at 10 uM preincubated for 5 mins followed by glutamate addition measured after 2 mins by BTC-AM-dye based fluorescence assay. Format: functional, cell-based.
Metabotropic glutamate receptor 4 (Rattus norvegicus), sequence (P31423 whole entry): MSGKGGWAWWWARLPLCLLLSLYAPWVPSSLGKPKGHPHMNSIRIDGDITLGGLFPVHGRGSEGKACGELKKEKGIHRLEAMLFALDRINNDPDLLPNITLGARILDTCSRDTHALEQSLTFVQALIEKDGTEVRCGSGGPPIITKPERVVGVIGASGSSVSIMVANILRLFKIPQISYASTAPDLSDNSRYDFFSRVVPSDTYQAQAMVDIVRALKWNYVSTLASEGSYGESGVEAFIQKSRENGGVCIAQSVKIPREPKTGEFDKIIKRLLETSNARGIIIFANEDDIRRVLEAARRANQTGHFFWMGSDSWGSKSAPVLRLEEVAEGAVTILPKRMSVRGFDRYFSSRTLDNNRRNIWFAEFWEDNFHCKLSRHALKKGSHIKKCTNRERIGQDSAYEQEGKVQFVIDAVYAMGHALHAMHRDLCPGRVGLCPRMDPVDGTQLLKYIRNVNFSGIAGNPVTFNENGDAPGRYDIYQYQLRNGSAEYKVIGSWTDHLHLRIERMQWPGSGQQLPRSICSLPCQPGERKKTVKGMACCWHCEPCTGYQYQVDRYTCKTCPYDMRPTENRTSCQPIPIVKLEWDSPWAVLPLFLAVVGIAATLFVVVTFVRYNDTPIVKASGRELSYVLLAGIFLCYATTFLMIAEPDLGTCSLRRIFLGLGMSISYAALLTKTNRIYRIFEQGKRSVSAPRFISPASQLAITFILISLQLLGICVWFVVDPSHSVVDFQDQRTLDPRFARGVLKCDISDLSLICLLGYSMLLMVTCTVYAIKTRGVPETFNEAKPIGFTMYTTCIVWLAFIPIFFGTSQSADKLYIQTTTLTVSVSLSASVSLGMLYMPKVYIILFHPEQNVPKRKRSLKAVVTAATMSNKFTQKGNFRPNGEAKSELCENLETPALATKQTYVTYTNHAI

Data set [17] has as its target Metabotropic glutamate receptor 6 (Rattus norvegicus) (UniProt P35349). Kind of data set: Negative allosteric modulation of rat mGlu6 receptor expressed in HEK cells harboring GIRK assessed as reduction in glutamate-induced thallium flux at 10 uM preincubated for 5 mins followed by glutamate addition measured after 2 mins by BTC-AM-dye based fluorescence assay. Format: functional, cell-based.

In data set [18] the target is Metabotropic glutamate receptor 7 (Rattus norvegicus) (UniProt P35400). Kind of data set: Negative allosteric modulation of rat mGlu7 receptor expressed in HEK cells harboring GIRK assessed as reduction in L-AP4-induced thallium flux at 10 uM preincubated for 5 mins followed by glutamate addition measured after 2 mins by BTC-AM-dye based fluorescence assay. The data set is classed as functional, cell-based.

For data set [19], the target named is Metabotropic glutamate receptor 8 (Rattus norvegicus) (UniProt P70579). Kind of data set: Negative allosteric modulation of rat mGlu8 receptor expressed in HEK cells harboring GIRK assessed as reduction in glutamate-induced thallium flux at 10 uM preincubated for 5 mins followed by glutamate addition measured after 2 mins by BTC-AM-dye based fluorescence assay. The data set is classed as functional, cell-based.

The target of data set [20] is Metabotropic glutamate receptor 1 (Rattus norvegicus) (UniProt P23385). Kind of data set: Negative allosteric modulation of rat mGlu1 receptor expressed in HEK293 cells assessed as reduction in glutamate-induced calcium mobilization at 10 uM preincubated for 2.3 mins followed by glutamate addition measured after 2.6 mins by Fluo-4--AM dye based fluorescence assay. The data set is classed as functional, cell-based.
Metabotropic glutamate receptor 1 (Rattus norvegicus), sequence (P23385 19-1199 limits assumed): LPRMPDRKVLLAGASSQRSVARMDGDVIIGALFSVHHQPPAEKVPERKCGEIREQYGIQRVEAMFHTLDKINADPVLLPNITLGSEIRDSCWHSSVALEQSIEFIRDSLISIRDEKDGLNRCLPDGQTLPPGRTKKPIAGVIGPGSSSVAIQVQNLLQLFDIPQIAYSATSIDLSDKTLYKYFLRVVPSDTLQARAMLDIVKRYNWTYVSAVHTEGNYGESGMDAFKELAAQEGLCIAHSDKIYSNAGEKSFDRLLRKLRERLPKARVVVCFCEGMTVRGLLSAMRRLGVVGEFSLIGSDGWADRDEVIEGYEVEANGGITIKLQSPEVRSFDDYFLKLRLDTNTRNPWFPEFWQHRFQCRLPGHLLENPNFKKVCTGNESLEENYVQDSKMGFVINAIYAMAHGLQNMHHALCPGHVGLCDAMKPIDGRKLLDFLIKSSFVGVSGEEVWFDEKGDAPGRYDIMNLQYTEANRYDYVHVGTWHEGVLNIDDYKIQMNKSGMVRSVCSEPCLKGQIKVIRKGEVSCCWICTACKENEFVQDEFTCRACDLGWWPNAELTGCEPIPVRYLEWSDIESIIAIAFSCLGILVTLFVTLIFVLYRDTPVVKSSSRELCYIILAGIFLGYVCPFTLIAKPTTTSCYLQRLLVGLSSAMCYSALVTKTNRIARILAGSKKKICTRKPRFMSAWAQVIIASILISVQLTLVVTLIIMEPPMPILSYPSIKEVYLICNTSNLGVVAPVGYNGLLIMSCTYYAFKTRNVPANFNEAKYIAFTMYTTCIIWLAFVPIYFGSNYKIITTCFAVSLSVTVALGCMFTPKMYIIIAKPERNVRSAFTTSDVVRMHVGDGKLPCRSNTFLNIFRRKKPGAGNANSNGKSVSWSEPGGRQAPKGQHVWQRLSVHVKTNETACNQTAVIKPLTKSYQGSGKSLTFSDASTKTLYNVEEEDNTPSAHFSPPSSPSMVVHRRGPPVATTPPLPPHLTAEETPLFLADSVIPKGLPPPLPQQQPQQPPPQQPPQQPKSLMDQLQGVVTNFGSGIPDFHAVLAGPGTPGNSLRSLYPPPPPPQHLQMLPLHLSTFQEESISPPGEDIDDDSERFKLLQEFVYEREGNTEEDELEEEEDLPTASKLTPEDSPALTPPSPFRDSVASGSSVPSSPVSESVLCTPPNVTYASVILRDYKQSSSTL

Data set [21] in a line: Metabolic stability in human hepatic S9 fraction assessed as NADPH dependent metabolism incubated for 60 mins by LC/MS analysis. Format: ADME, subcellular, Liver. Particulars: read-out: Drug metabolism.
A short description of data set [22]: Metabolic stability in rat hepatic S9 fraction assessed as NADPH dependent metabolism incubated for 60 mins by LC/MS analysis. Particulars: read-out: Drug metabolism. The data set is classed as ADME, subcellular, Liver.

Metabotropic glutamate receptor 5, sequence (P31424 whole entry): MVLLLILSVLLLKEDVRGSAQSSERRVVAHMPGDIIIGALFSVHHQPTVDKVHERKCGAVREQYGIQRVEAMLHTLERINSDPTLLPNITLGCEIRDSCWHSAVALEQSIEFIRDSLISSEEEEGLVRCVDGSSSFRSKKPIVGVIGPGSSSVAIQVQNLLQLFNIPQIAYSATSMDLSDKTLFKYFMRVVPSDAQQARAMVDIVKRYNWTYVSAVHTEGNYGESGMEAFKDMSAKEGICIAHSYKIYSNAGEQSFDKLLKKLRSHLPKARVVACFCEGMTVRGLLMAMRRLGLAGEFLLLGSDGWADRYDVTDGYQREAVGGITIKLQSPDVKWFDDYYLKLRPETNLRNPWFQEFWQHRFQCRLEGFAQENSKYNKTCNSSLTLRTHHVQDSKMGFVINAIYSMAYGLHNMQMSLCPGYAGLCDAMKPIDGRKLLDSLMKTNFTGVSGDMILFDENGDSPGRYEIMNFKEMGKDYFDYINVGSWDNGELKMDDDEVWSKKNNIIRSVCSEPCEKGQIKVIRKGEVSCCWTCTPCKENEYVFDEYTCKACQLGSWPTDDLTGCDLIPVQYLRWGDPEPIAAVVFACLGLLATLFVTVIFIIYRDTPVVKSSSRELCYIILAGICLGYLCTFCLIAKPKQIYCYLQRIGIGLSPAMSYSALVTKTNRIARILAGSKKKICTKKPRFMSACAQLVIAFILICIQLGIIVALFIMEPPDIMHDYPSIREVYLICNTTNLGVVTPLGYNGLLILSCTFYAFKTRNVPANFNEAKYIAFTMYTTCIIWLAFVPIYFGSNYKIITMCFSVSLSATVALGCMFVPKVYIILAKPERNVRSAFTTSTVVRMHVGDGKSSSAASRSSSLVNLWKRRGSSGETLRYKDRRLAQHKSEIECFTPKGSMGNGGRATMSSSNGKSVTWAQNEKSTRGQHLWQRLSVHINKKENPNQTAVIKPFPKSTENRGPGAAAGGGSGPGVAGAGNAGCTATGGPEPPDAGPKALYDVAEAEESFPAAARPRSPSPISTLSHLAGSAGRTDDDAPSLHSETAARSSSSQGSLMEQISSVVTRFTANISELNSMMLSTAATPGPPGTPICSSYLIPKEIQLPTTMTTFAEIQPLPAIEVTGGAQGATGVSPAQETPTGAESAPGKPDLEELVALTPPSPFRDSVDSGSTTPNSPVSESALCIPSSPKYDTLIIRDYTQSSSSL

By IC50 is commonly meant the midpoint of a concentration-inhibition curve. Regarding `Cc1ccc(NC(=O)c2cc(C(F)(F)c3cncnc3)cc3cccnc23)nc1`, the concentration for half-maximal inhibition (IC50) in data set [1] was 0.676 µM. Besides, the %max in [2] came to 3%.

As to `Cc1ccnc(NC(=O)c2cc(C(F)(F)c3cncnc3)cc3cccnc23)c1`, the concentration for half-maximal inhibition (IC50) in [1] was more than 10 µM. Also, the %max in data set [2] was determined as 44%.

Regarding `COc1ccnc(NC(=O)c2cc(C(F)(F)c3cncnc3)cc3cccnc23)c1`, in data set [1], the IC50 is more than 30 µM.

On to `COC(c1cncnc1)c1cc(C(=O)Nc2ccc(F)cn2)c2ncccc2c1` (centres undefined), for which the IC50 in [1] was found to be 3.48 µM. For the same compound, the %max in data set [2] worked out at 2.9%.

Turning to `O=C(Nc1nc(C2CC2)cs1)c1cc(C(F)(F)c2cncnc2)cc2cccnc12`, in data set [1], the IC50 was found to be 0.558 µM. In addition, the %max in data set [2] came to 3%.

For the compound `CC(c1cncnc1)c1cc(C(=O)Nc2ccc(F)cn2)c2ncccc2c1` (centres undefined), the IC50 in [1] came to 1.52 µM. In [2], the %max was 1.5%.

On to `O=C(Nc1ccc(F)cn1)c1cc(Oc2cncc(F)c2)cc2cccnc12`, for which the half-inhibitory concentration (IC50) in data set [1] is 0.008 µM.

Turning to `O=C(c1cncnc1)c1cc(C(=O)Nc2ccc(F)cn2)c2ncccc2c1`, the IC50 in data set [1] is 0.842 µM. Further, in [2], the %max was found to be 2.7%.

For the compound `O=C(Nc1ccc(F)cn1)c1cc(C(F)c2cncnc2)cc2cccnc12` (centres undefined), the 50% inhibitory concentration (IC50) in [1] came out at 0.217 µM. The %max in data set [2] is 1.5%.

With `COc1cccc(NC(=O)c2cc(C(F)(F)c3cncnc3)cc3cccnc23)n1`, the concentration for half-maximal inhibition (IC50) in data set [1] worked out at 1.61 µM. The %max in [2] is 7.1%.

In the case of `CCc1cccc(NC(=O)c2cc(C(F)(F)c3cncnc3)cc3cccnc23)n1`, the IC50 in [1] is 3.6 µM. Also, the %max in [2] was determined as 7.8%.

Turning to `Cc1csc(NC(=O)c2cc(C(O)c3cncnc3)cc3cccnc23)n1` (centres undefined), the IC50 in [1] was more than 10 µM. In addition, the Drug uptake entry in data set [3] is listed as “Active”.

In the case of `Cc1csc(NC(=O)c2cc(C(C)c3cncnc3)cc3cccnc23)n1` (centres undefined), the IC50 in data set [1] turned out to be 0.589 µM. Also, the %max in data set [2] turned out to be 1.4%.

For orientation: fraction unbound means the share of the substance not bound to proteins or other matrix. High values mean much free substance, low ones little free substance. For the compound `O=C(Nc1ccc(F)cn1)c1cc(Oc2cncc(F)c2)cn2ncnc12`, the unbound share (fraction unbound) at 4 h, 5 µM in “in vitro [4]” stood at 0.066; in “in vitro [5]”, 0.071.

Consider `O=C(c1cncnc1)c1cc(C(=O)Nc2cccc(F)n2)c2ncccc2c1`, for which the IC50 in data set [1] was more than 10 µM. In addition, in [2], the %max is 12.5%.

For orientation: half-life means how long it takes for the measured level to halve. Low readings indicate fast loss, high ones slow loss. By MRT is commonly meant a mean duration of stay, worked out from the concentration-time curve. A word on the Vdss: it is a proportionality between amount in the body and measured concentration, not a real space. For the compound `Cc1csc(NC(=O)c2cc(C(=O)c3cncnc3)cc3cccnc23)n1`, the concentration for half-maximal inhibition (IC50) in data set [1] was 0.172 µM. The %max in data set [2] was 1.3%. Moreover, in data set [6], the Drug metabolism result is given as “Metabolite_Detected”. Moreover, in [7], the half-life is 30 min. Further, the results for the mean residence time (MRT) (in data set [8]; in the data set with Rattus norvegicus [11]) were 19 min and 107 min, respectively. Also, the Vd in data set [9] was determined as 50 L/kg. The t1/2 in the data set with Rattus norvegicus [10] came out at 171 min. In addition, the Vdss with Rattus norvegicus [12] is 10 L/kg.

In the case of `Cc1csc(NC(=O)c2cc(C(F)(F)c3cncnc3)cc3cccnc23)n1`, the inhibition result in data set [13] was “Active”. For the same compound, the inhibition result in [14], in data set [15], in [16], in data set [17], in data set [18] and in data set [19] was “inactive” each time. Further, the inhibition entry in [20] was “inactive”.

As for `N#Cc1ccc(NC(=O)c2cc(C(F)(F)c3cncnc3)cc3cccnc23)nc1`, the IC50 in data set [1] was more than 30 µM.

As to `Cc1csc(NC(=O)c2cc(C(F)c3cncnc3)cc3cccnc23)n1` (centres undefined), the IC50 in data set [1] came out at 0.378 µM. Moreover, the %max in data set [2] is 1.7%. In addition, the metabolised at 1 h came to 27% in [21] and 55% in data set [22].

`N#Cc1ccnc(NC(=O)c2cc(C(F)(F)c3cncnc3)cc3cccnc23)c1`: the half-maximal inhibitory concentration (IC50) in [1] was more than 30 µM.

Turning to `Cc1cccc(NC(=O)c2cc(C(F)(F)c3cncnc3)cc3cccnc23)n1`, in data set [1], the IC50 was 1.1 µM. In data set [2], the %max stood at 2.7%.

Consider `COC(c1cncnc1)c1cc(C(=O)Nc2nc(C)cs2)c2ncccc2c1` (centres undefined), for which, in data set [1], the IC50 was 1.75 µM. In addition, the %max in [2] is 1.8%.

As for `Cc1cccc(NC(=O)c2cc(C(=O)c3cncnc3)cc3cccnc23)n1`, in data set [1], the IC50 came out at 0.417 µM. In addition, in data set [2], the %max was 1.5%.

Consider `O=C(Nc1ccc(F)cn1)c1cc(C(F)(F)c2cncnc2)cc2cccnc12`, for which the IC50 in [1] was found to be 0.392 µM. Moreover, the %max in data set [2] came out at 4.5%.
